According to ChEMBL document CHEMBL3124854, “Synthesis and evaluation of antiproliferative activity of a novel series of hydroxychavicol analogs” (Eur J Med Chem, 2014):

How the values were obtained:
[1] = tested on: HeLa; experiment: Cytotoxicity against human HeLa cells assessed as growth inhibition after 48 hrs by MTT assay; assay type: functional, cell-based
Summary of the method: (§1)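 MTT proliferation assay: 2 × 10³ cells per well seeded, 24 h incubation, then treated with analogs dissolved in DMSO and diluted in medium at […] for 48 h. Medium then replaced with fresh medium carrying MTT (5 mg/mL stock in PBS). IC50 taken as concentration inhibiting proliferation of 50% cells; SD between batches.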

[2] = tested on: PC-3; experiment: Cytotoxicity against human PC3 cells assessed as growth inhibition after 48 hrs by MTT assay; assay type: functional, cell-based; details: PC-3, 48 h; summary of the method: as §1

CC(=O)OCCCc1ccc(O)c(O)c1
IC50 [1]: 22 µM
IC50 [2]: 83 µM

C=CC(O)c1ccc(OCc2ccccc2)c(O)c1 (stereo not given)
IC50 [1]: 76 µM

CCC(OC(C)=O)c1ccc(OC(C)=O)c(OC(C)=O)c1 (stereo not given)
IC50 [1]: 53 µM
IC50 [2]: 42 µM

CCC(OC(C)=O)c1ccc(O)c(OC(C)=O)c1 (stereo not given)
IC50 [1]: 40 µM
IC50 [2]: 48 µM

CC(=O)OC/C=C/c1ccc(OCc2ccccc2)c(OC(C)=O)c1
IC50 [1]: 42 µM
IC50 [2]: 38 µM

COc1cc(CC(COC(C)=O)OC(C)=O)ccc1O (stereo not given)
IC50 [1]: 60 µM

C=CCOc1ccc(CC(COC(C)=O)OC(C)=O)cc1OC (stereo not given)
IC50 [1]: 96 µM

CC(=O)OC/C=C/c1ccc(OCc2ccccc2)c(O)c1
IC50 [1]: 13 µM
IC50 [2]: 3.5 µM

C=CCc1ccc(O)c(O)c1 [HYDROXYCHAVICOL]
IC50 [1]: 83 µM
IC50 [2]: 55 µM
